Data published in ChEMBL document CHEMBL4028879, “Structure-Activity Relationship Studies of Pyrimido[5,4-b]indoles as Selective Toll-Like Receptor 4 Ligands” (J Med Chem, 2017).

Experiments:
Toll-like receptor 4 [1] = biological target: T1, Toll-like receptor 4 (Mus musculus, UniProt Q9QUK6); assay: Agonist activity at mouse TLR4 expressed in HEK293 blue cells assessed as induction of NF-kappaB activation-mediated SEAP production after 20 to 24 hrs by colorimetric assay; assay type: cell-based
T1 sequence (Q9QUK6 whole entry): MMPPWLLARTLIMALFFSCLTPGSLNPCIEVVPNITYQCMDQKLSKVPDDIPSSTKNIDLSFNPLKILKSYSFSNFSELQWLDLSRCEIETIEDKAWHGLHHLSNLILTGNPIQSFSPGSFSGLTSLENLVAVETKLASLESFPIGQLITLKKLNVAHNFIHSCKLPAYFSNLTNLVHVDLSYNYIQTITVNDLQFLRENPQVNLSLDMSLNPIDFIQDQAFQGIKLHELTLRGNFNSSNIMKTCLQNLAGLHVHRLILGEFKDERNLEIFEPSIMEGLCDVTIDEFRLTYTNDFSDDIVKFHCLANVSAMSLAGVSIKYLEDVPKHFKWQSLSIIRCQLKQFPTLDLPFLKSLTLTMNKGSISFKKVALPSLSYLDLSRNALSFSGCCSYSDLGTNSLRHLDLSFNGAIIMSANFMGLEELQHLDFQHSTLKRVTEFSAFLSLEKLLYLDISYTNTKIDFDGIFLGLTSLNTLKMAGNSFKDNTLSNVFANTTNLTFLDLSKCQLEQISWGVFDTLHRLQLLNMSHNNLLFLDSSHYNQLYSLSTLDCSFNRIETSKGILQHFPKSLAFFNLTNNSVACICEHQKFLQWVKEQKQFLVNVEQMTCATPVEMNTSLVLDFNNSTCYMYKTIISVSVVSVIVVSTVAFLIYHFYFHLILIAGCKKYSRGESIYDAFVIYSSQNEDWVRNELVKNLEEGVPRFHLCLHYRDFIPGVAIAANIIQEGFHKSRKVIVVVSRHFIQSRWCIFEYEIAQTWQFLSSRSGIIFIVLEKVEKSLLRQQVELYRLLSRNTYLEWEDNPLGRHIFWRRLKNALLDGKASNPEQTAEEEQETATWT
In short: (§1)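 HEK-Blue cells expressing human or mouse TLR4, 2.5 × 10⁴/well in DMEM with 10% FBS, pyruvate, glutamine and antibiotics. Graded doses from 20 mM DMSO stocks, final DMSO 0.05%. Supernatants harvested after 20–24 h; SEAP read by colorimetric substrate at 630 nm. EC50 taken as the concentration giving 50% of maximal activation. LPS 100 ng/mL served as positive control.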

[2] = Cytotoxicity against C57BL/6 mouse primary BMDC assessed as cell viability at 5 uM after 18 hrs by MTT assay relative to control; assay type: cell-based; details: primary BMDC (bone marrow-derived dendritic cells), read-out: Activity
[3] = biological target: T2, Toll-like receptor 4 (Mus musculus) (UniProt Q9QUK6); assay: Agonist activity at mouse TLR4 expressed in HEK293 blue cells assessed as induction of NF-kappaB activation-mediated SEAP production by measuring AUC after 20 to 24 hrs by colorimetric assay relative to N-cyclohexyl-2-(5-methyl-4-oxo-3-phenyl-4,5-dihydro-3H-pyrimido[5,4-b]indol-2-ylthio)acetamide; assay type: cell-based
T2 sequence (whole entry): T1 sequence (Q9QUK6 whole entry)

[4] = biological target: T2, Toll-like receptor 4 (Mus musculus); assay: Agonist activity at TLR4 in C57BL/6 mouse primary BMDC assessed as induction of IL-6 release at 5 uM after 18 hrs by ELISA relative to N-cyclohexyl-2-(5-methyl-4-oxo-3-phenyl-4,5-dihydro-3H-pyrimido[5,4-b]indol-2-ylthio)acetamide
Toll-like receptor 4 [5] = biological target: T3, Toll-like receptor 4 (Homo sapiens, UniProt O00206); assay: Agonist activity at human TLR4 expressed in HEK293 blue cells assessed as induction of NF-kappaB activation-mediated SEAP production after 20 to 24 hrs by colorimetric assay; assay type: cell-based; in short: as §1
Toll-like receptor 4 [6] = biological target: T3, Toll-like receptor 4; assay: Agonist activity at human TLR4 expressed in HEK293 blue cells assessed as induction of NF-kappaB activation-mediated SEAP production by measuring AUC after 20 to 24 hrs by colorimetric assay relative to N-cyclohexyl-2-(5-methyl-4-oxo-3-phenyl-4,5-dihydro-3H-pyrimido[5,4-b]indol-2-ylthio)acetamide; assay type: cell-based

T3 sequence (O00206 whole entry): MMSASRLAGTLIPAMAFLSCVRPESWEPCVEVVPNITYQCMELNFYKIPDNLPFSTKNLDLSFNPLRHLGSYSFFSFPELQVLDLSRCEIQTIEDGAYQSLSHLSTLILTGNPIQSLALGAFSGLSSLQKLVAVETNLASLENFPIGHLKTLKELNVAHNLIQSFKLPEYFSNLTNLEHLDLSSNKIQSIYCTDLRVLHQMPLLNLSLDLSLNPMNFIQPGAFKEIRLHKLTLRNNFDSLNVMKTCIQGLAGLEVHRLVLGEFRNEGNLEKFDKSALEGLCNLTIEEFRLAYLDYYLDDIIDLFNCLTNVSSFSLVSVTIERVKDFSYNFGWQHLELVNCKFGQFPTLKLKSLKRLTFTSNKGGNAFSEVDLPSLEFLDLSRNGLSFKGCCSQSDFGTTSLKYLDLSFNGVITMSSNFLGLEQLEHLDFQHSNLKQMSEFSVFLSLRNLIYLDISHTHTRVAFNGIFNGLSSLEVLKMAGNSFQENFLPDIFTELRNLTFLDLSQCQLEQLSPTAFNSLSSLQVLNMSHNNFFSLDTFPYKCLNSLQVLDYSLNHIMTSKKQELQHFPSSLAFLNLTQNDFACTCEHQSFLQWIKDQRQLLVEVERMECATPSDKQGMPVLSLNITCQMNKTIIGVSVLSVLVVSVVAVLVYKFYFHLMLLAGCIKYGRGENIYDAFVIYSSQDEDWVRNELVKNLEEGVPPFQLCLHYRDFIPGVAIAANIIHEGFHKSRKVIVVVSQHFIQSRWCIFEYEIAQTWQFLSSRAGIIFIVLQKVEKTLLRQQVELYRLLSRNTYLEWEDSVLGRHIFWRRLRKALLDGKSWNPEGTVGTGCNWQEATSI

Row | SMILES | EC50 (Toll-like receptor 4 [1]) [µM] | Activity [3] [%] | Activity [4] [%] | EC50 (Toll-like receptor 4 [5]) [µM] | Activity (Toll-like receptor 4 [6]) [%] | viability at 18 h, 5 µM [2] [%]
1 | Cn1c2ccccc2c2nc(S(=O)(=O)CC(=O)NC3CCCCC3)n(-c3ccccc3)c(=O)c21 | > 10 | 2 | 0 | > 10 | 16 | 50
2 | Cn1c2ccc(NC(=O)c3ccccc3)cc2c2nc(SCC(=O)NC3CCCCC3)n(-c3ccccc3)c(=O)c21 | > 10 | 2 | 7 | > 10 | 26 | 43
3 | Cc1c(C)n(C)c2c(=O)n(-c3ccccc3)c(SCC(=O)NC3CCCCC3)nc12 | > 10 | 22 | 81 | > 10 | 12 | 100
4 | Cn1c2ccccc2c2nc(OCC(=O)NC3CCCCC3)n(-c3ccccc3)c(=O)c21 | > 10 | 1 | 0 | > 10 | 9 | 58
5 | O=C(CCCSc1nc2c([nH]c3ccccc32)c(=O)n1-c1ccccc1)NC1CCCCC1 | > 10 | 2 | 0 | > 10 | 8 | 70
6 | Cn1c2ccc(NC(=O)CCC(=O)O)cc2c2nc(SCC(=O)NC3CCCCC3)n(-c3ccccc3)c(=O)c21 | > 10 | 3 | 0 | > 10 | 28 | 75
7 | Cn1c2ccc(-c3ccc(-c4ccccc4)cc3)cc2c2nc(SCC(=O)NC3CCCCC3)n(-c3ccccc3)c(=O)c21 | > 10 | 1 | 0 | > 10 | 31 | 23
8 | Cn1c2ccccc2c2nc(NCCC(=O)NC3CCCCC3)n(-c3ccccc3)c(=O)c21 | > 10 | 2 | 0 | > 10 | 8 | 92
9 | Cn1c2ccc(N)cc2c2nc(SCC(=O)NC3CCCCC3)n(-c3ccccc3)c(=O)c21 | > 10 | 3 | 0 | > 10 | 17 | 102
10 | Cn1c2cc(C#N)ccc2c2nc(SCC(=O)NC3CCCCC3)n(-c3ccccc3)c(=O)c21 | > 10 | 6 | 3 | > 10 | 20 | 65
11 | CCCCCCCC(=O)Nc1ccc2c(c1)c1nc(SCC(=O)NC3CCCCC3)n(-c3ccccc3)c(=O)c1n2C | > 10 | 1 | 0 | > 10 | 15 | 35

The next lines start with results.

Row | EC50 (Toll-like receptor 4 [1]) [µM] | Activity [3] [%] | Activity [4] [%] | EC50 (Toll-like receptor 4 [5]) [µM] | Activity (Toll-like receptor 4 [6]) [%] | SMILES | viability at 18 h, 5 µM [2] [%]
12 | > 10 | 13 | 65 | > 10 | 8 | Cn1c2c(c3nc(SCC(=O)NC4CCCCC4)n(-c4ccccc4)c(=O)c31)CCCC2 | 106
13 | 4.89 | 34 | 73 | > 10 | 40 | Cn1c2cc(Br)ccc2c2nc(SCC(=O)NC3CCCCC3)n(-c3ccccc3)c(=O)c21 | 93
14 | 2.58 | 38 | 80 | 2.12 | 72 | Cn1c2ccc(-c3cccc4ccccc34)cc2c2nc(SCC(=O)NC3CCCCC3)n(-c3ccccc3)c(=O)c21 | 102
15 | > 10 | 2 | 1 | > 10 | 10 | Cn1c2ccccc2c2nc(NCC(=O)NC3CCCCC3)n(-c3ccccc3)c(=O)c21 | 113
16 | 2.74 | 92 | 92 | 3.27 | 107 | C#Cc1ccc2c(c1)c1nc(SCC(=O)NC3CCCCC3)n(-c3ccccc3)c(=O)c1n2C | 81
17 | 2.51 | 104 | 74 | 3.75 | 204 | Cn1c2ccc(I)cc2c2nc(SCC(=O)NC3CCCCC3)n(-c3ccccc3)c(=O)c21 | 75
18 | > 10 | 3 | 0 | > 10 | 7 | O=C(CCSc1nc2c([nH]c3ccccc32)c(=O)n1-c1ccccc1)NC1CCCCC1 | 58
19 | > 10 | 28 | 78 | > 10 | 18 | Cc1[nH]c2c(=O)n(-c3ccccc3)c(SCC(=O)NC3CCCCC3)nc2c1C | 70
20 | > 10 | 14 | 45 | > 10 | 12 | Cn1c2ccc(C#N)cc2c2nc(SCC(=O)NC3CCCCC3)n(-c3ccccc3)c(=O)c21 | 107
21 | 3.3 | 85 | 78 | > 10 | 87 | Cn1c2ccc(C#C[Si](C)(C)C)cc2c2nc(SCC(=O)NC3CCCCC3)n(-c3ccccc3)c(=O)c21 | 73
22 | > 10 | 1 | 0 | > 10 | 9 | O=c1c2[nH]c3ccccc3c2nc(SCCCC2CCCCC2)n1-c1ccccc1 | 57
23 | > 10 | 5 | 1 | > 10 | 17 | Cn1ccc2nc(SCC(=O)NC3CCCCC3)n(-c3ccccc3)c(=O)c21 | 117
24 | > 10 | 4 | 0 | > 10 | 7 | O=C(CSc1nc2cc[nH]c2c(=O)n1-c1ccccc1)NC1CCCCC1 | 99
25 | 7.12 | 36 | 80 | > 10 | 27 | O=C(CSc1nc2c3c([nH]c2c(=O)n1-c1ccccc1)CCCC3)NC1CCCCC1 | 91
26 | 2.45 | 103 | 120 | 3.58 | 159 | Cn1c2ccc(Br)cc2c2nc(SCC(=O)NC3CCCCC3)n(-c3ccccc3)c(=O)c21 | 63
27 | 2.83 | 82 | 115 | 7.42 | 137 | O=C(CSc1nc2c3c([nH]c2c(=O)n1-c1ccccc1)CCCCC3)NC1CCCCC1 | 84
